Source: PubChem BioAssay (Sanford-Burnham Center for Chemical Genomics)
An excerpt weighted towards active compounds, which were near 1.5% of everything screened.
C8 TRAIL sens: viability loss with TRAIL in NB7+C8 cells, primary screen, TRAIL sensitizer project, cell-based, ATPlite luminescence; inhibition (viability loss, TRAIL sensitization), % at 10 µM; 360,000 compounds, 1% hits; AID 624354, 2012;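 active = compounds causing at least 50% loss of cell viability in the single-dose screen, relative to plate controls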
PPC-1+TRAIL kill: compounds killing PPC-1 cancer cells with TRAIL present, primary screen, TRAIL potentiator project, ATPLite luminescence, uHTS; cell killing (% activity), % at 4 µM or 5 µM; 220,000 compounds, 0.41% hits; PPC-1 cells + TRAIL, ATPLite viability luminescence; AID 1443, 2008;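 active = cell killing above 50% in the first pass at 4 µM, then a duplicate retest at 5 µM averaging 50% or more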;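 also: plate controls were cells with TRAIL plus DMSO for no effect and medium-only wells lacking cells for full effect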
FLuc stim CS: FLuc activators, initial screening, artefact control for FLuc-dependent activation tests, biochemical, ATPlite luminescence. Luciferin 4-monooxygenase (Photinus pyralis), P08659. ATPlite luciferase biochemical, 10 min; 0 = ATP-free wells, 1 = DMSO control. activation factor at 10 µM. 200,000 tested, under 10 active. AID 1027, 2008;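 active = luciferase activation factor, scaled between plate controls, of at least 2 with compound at 10 µM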
Target sequence (P08659 whole entry, looked up): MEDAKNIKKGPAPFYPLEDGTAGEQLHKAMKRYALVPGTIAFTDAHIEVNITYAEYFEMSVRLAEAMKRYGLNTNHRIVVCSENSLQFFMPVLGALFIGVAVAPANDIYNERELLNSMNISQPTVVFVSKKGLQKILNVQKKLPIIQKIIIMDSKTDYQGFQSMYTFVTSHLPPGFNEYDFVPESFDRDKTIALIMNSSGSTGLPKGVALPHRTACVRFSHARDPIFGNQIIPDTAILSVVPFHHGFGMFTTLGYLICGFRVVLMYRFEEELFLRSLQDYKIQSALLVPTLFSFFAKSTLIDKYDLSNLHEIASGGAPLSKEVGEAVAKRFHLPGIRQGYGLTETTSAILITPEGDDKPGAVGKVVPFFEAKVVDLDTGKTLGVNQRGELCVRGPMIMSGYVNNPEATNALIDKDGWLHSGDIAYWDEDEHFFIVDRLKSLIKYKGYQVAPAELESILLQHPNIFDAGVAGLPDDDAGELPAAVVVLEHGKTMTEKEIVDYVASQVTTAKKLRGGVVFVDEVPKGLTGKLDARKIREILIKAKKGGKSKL
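Material: luciferase plus luciferin reagent, cell-free. Medium: PBS buffer for ATP. Also added: ATP substrate, dispensed from a 10.24 µM working solution in PBS. Doses: test compounds dosed from 2 mM stocks in 100% DMSO. Incubation: 10 min post-reagent at room temperature. Technique: light output (luminescence). Read-out basis: luminescence gain marking luciferase activators.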
FLuc inhib CS: firefly luciferase enzyme inhibitors, primary screen, artefact control for luciferase-based inhibitor screens, biochemical, luminescence, ATPLite; inhibition, % at 10 µM; 10 min; 200,000 compounds, 1.5% hits; AID 1006, 2008; Luciferin 4-monooxygenase (Photinus pyralis), P08659;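 active = inhibition above about 50% when tested at 10 µM, limit read from the data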
The depositor's hits bear a star; / = no result shown.

SMILES | C8 TRAIL sens | PPC-1+TRAIL kill | FLuc stim CS | FLuc inhib CS
COc1ccc(-c2cc(C#N)nc(Oc3ccc(Cl)cc3)n2)cc1 | 16.4 | 17.6 | 1.1 | -6.7
COCCNc1nc(Nc2ccc(C)cc2C)c2sccc2n1 | 6.5 | / | / | /
CCn1cc(Cl)c(C(=O)Nc2ccc3c(c2)OCCO3)n1 | 52.0* | 48.2 | 0.3 | 73.8*
CCOC(=O)C(C(=O)OCC)c1cc(Br)c2noc3c2c1C(=O)c1ccccc1-3 | 93.3* | 37.2 | 1 | 0.5
CCOC(=O)C1=C(C)NC(C)=C(C(=O)OCC)C1C(=O)OCC(=O)Nc1ccc(NC(C)=O)cc1 | 0.6 | / | / | /
COc1cc(NC(=O)C[n+]2ccc(C(=O)c3ccccc3)cc2)cc(OC)c1 | -1.4 | / | / | /
CCOC(=O)CN1C(=O)S/C(=C/c2cc(C)n(-c3ccccn3)c2C)C1=O | 24.1 | 17.9 | 0.7 | 27.2
CCOC(=O)C1=C(COC(=O)c2ccc(Br)o2)NC(=O)NC1C (stereo unspecified) | 2.0 | / | / | /
Cc1ccc(C(=O)C(C)OC(=O)CN2C(=O)NC3(CCCC3)C2=O)cc1 (stereo unspecified) | 3.5 | / | / | /
Nc1nc(Nc2ccccc2)nc2ccccc12 | 60.4* | 43.2 | 0.1 | 87.9*
Cc1cc(C)nc(Nc2nc(-c3ccccc3)cs2)n1 | 77.0* | / | / | /
CC1C(=O)N(Cc2cn(CCC3OCCCO3)nn2)CCS(=O)(=O)N1Cc1ccc(-c2ccncc2)cc1 (stereo unspecified) | -10.9 | / | / | /
Cc1cc(C)cc(NC(=S)Nc2cccc3cnccc23)c1 | -7.2 | 47.2 | 1.1 | -6.7
COc1ccccc1-c1cc2nc(-c3ccccc3)cc(N3CCN(C(=O)c4ccoc4)CC3)n2n1 | 74.0* | / | / | /
COc1cc(C(=O)Oc2ccccc2/C=N/NC(=O)c2ccc(Cl)cc2)cc(OC)c1OC | 44.6 | 37.3 | 0.9 | 6.1
Cc1ccc(C=C2C=C(c3ccccc3)OC2=O)cc1 | -15.3 | / | / | /
Clc1cccc(CSc2nc3ccncc3[nH]2)c1 | 40.8 | 27.9 | 0.2 | 75.4*
Cc1[nH]n2c(=O)c3c(nc2c1-c1ccc(Cl)cc1)CCC3 | 19.4 | 9.5 | 1.1 | -7.1
COc1cc2c(cc1OC)CN(C(=O)c1ccc(Cl)c(S(=O)(=O)N3CCCC3)c1)CC2 | -9.7 | / | / | /
COc1cc(CCNC2=CC(=O)c3ncccc3C2=O)ccc1O | 57.8* | / | / | /
O=C(Nc1ccc2nc3ccccc3nc2c1)c1ccccc1 | 56.6* | 11.3 | 0.3 | 66.0*
Cn1c(/N=C/c2ccc3c(c2)OCO3)nc2ccccc21 | -4.1 | 1.9 | 0.1 | 90.9*
N#Cc1cnn2c(-c3cccc([N+](=O)[O-])c3)ccnc12 | -12.8 | / | / | /
CCN1C[C@@H]2[C@@H]3C(=O)N(Cc4ccccc4)C(=O)[C@@H]3[C@](Cc3ccccc3)(C(=O)OC)N2C1=NC | -5.0 | / | / | /
O=C(Nc1ccc2c(c1)OCO2)c1ccc2c(c1)OCO2 | 71.5* | 48.1 | 0.2 | 83.2*
SMILES | C8 TRAIL sens | PPC-1+TRAIL kill | FLuc stim CS | FLuc inhib CS
C[C@H](CO)N1C[C@H](C)[C@@H](CN(C)C(=O)Nc2ccc(C(F)(F)F)cc2)Oc2c(NC(=O)CCC(F)(F)F)cccc2C1=O | 5.0 | / | / | /
COc1cc(C(=O)Oc2ccccc2/C=N/NC(=O)c2ccc(C)c(Cl)c2)cc(OC)c1OC | 40.8 | 52.3* | 1 | -0.8
CCCOc1ccc(-c2csc3nc[nH]c(=O)c23)cc1 | 19.3 | / | / | /
CC1(C(=O)Nc2cnc3ccccc3c2)CCN1C(=O)CCc1ccccc1 (stereo unspecified) | 3.7 | / | / | /
CC(NC(=O)c1cccc(S(=O)(=O)N2CCCCCC2)c1)c1ccccc1 (stereo unspecified) | 6.1 | / | / | /
CCc1ccc(C2CC3C(CN2S(=O)(=O)c2ccc(C)cc2)C(=O)CC(c2ccc(CC)cc2)N3S(=O)(=O)c2ccc(C)cc2)cc1 (stereo unspecified) | 4.4 | / | / | /
Cc1nn(C(=O)c2ccco2)c(C)c1Br | 5.3 | -11.7 | 1.1 | -7.1
CSC12CCCN(CCC(C(C)(C)C)C1)C2=O (stereo unspecified) | 1.5 | / | / | /
Cc1ccc(OCC(=O)Nc2ccccc2C(N)=O)cc1 | 52.2* | / | / | /
Cc1ccn2cc(-c3cccc(NC(=O)C(C)C)c3)nc2c1 | 23.4 | 2.6 | 0.4 | 57.2*
CCCCc1cc(=O)oc2cc(OCC(=O)Nc3cccnc3)c(Cl)cc12 | 16.8 | / | / | /
CC(=NC1CCCCC1)c1ccc(O)cc1O | -0.3 | / | / | /
CS(=O)(=O)Nc1cccc(NC(=O)C2Cc3c(-c4cccc(F)c4)ccnc3O2)c1 (stereo unspecified) | 69.7* | / | / | /
Nc1c(N(CCC2=CCCCC2)C(=O)COc2ccc(F)cc2Cl)c(=O)[nH]c(=O)n1Cc1ccccc1 | 88.2* | / | / | /
CCOc1ccc(S(=O)(=O)N2CCCCC2)cc1NC(=O)CN1C(=O)NC(C)(C2CC2)C1=O (stereo unspecified) | -1.6 | / | / | /
CNC(=O)c1cc2c(s1)CCCCCC2 | -8.7 | 17.5 | 1 | -2.2
O=C(Nc1cccnc1)c1ccc(-c2ccc(Cl)cc2)o1 | -0.9 | 27.5 | 0.3 | 66.2*
O=c1oc2ccccc2cc1-c1csc(Nc2nc3c(F)cccc3s2)n1 | 53.3* | -1.3 | 0.9 | 8.7
O=C(Nc1ccn(Cc2ccc(Cl)cc2)n1)c1ccccc1 | -5.9 | 21.3 | 0.7 | 25.4
Cc1ccsc1C(=O)Nc1nc2ccccc2[nH]1 | 60.1* | 40.8 | / | /
COc1ccc(OC)c(/C=N/NC(=O)c2[nH]ncc2Br)c1 | -9.0 | 10.0 | / | /
CN(C)S(=O)(=O)c1ccc(N2CCCC2)c(C(=O)NC2CCC(O)CC2)c1 (stereo unspecified) | -1.1 | / | / | /
Cc1ccc(-c2nc(-c3cccnc3)no2)c(C)c1 | 36.6 | 37.7 | 0.4 | 64.9*
CC(C)Oc1ccc(C(=O)Nc2nnc(SCC(=O)N3CCOCC3)s2)cc1 | 98.0* | 93.6* | 0 | 97.2*
O=C(COC(=O)c1cccnc1Cl)c1ccc(Cl)cc1Cl | -12.3 | 14.3 | 0.2 | 77.7*
SMILES | C8 TRAIL sens | PPC-1+TRAIL kill | FLuc stim CS | FLuc inhib CS
Cc1ccc(Nc2nc(N)nc(CN3CCCCCC3)n2)c(C)c1 | -1.5 | 4.8 | 1.1 | -8.0
O=C(Cc1ccsc1)NNC(=O)c1ccccc1Cl | -6.6 | / | / | /
O=C1NN=C2CCCCCC12 (stereo unspecified) | -8.9 | / | / | /
OC[C@@H]1CN(Cc2ccccc2)C[C@H](n2ccc3c(N4CCCC4)ncnc32)O1 | -15.2 | / | / | /
COc1cc2nc(Nc3ccc(C)c(Cl)c3)nc(N)c2cc1OC | 38.0 | / | / | /
O=C(Nc1ccc2c(c1)OCCO2)c1ccccc1Cl | 42.0 | / | / | /
Nc1[nH]c(N=NC(=O)c2ccccc2)c2ccccc12 | -1.1 | 27.3 | 0.4 | 60.8*
O=C1C=CC(O)C2(CO)OC12 (stereo unspecified) | 19.2 | / | / | /
CCOc1nc(Nc2ccc(OC)cc2)nc(OCC)n1 | 14.5 | 4.0 | 1 | -1.2
O=C(c1nc2ccccn2c1CN1CCCC(O)C1)N1CCN(C2CCCCC2)CC1 (stereo unspecified) | -5.5 | / | / | /
COc1cccc(-c2[nH]nc3c2C(c2ccoc2)C(C#N)=C(N)O3)c1 (stereo unspecified) | -12.1 | -11.7 | 1 | -1.0
O=[N+]([O-])c1cc(S(=O)(=O)Oc2ccccc2)ccc1Cl | 57.8* | / | / | /
COc1ccc(/C=C/C(=O)NCC(=O)N=Nc2c(O)[nH]c3ccc([N+](=O)[O-])cc23)cc1 | 2.7 | / | / | /
COC(=O)C(C)N1C(=O)S/C(=C/c2cc(C)n(-c3ccccn3)c2C)C1=O (stereo unspecified) | 58.4* | 22.4 | 0.4 | 58.4*
Cc1ccccc1C(=O)Nc1nnc(SCC(=O)NCc2ccco2)s1 | 58.8* | / | / | /
COc1ccc(C=C2OC(=O)C(C(C)=O)=C2O)cc1 | 83.5* | / | / | /
CC(C)OC(=O)c1sc2nc(-c3ccccc3)ccc2c1N | 54.4* | 32.2 | 0.3 | 72.7*
